# DENV2 CPE = protects cells from dengue virus 2 cytopathic effect | DENV2-infected cells, cytopathic effect rescue, plate reader | CPE inhibition, % at 9.99 µM | 350,000 tested, 1.7% active | AID 651640; in the data active means CPE inhibition above about 20%, passing the limit was not always enough; inconclusive means no clear call, values can overlap the other calls; tested in BHK-21 cells
# SIRT5 inh = sirtuin-5 (human) deacylase inhibition; 330,000 tested, 1.1% active; Purified SirT5, succinyl-peptide AMC, trypsin-coupled fluorescence; inhibition, % at 15 µM; Q9NXA8; in the data active means inhibition above about 15%; inconclusive means no clear call, values can overlap the other calls
# Target sequence (Q9NXA8 whole entry, looked up): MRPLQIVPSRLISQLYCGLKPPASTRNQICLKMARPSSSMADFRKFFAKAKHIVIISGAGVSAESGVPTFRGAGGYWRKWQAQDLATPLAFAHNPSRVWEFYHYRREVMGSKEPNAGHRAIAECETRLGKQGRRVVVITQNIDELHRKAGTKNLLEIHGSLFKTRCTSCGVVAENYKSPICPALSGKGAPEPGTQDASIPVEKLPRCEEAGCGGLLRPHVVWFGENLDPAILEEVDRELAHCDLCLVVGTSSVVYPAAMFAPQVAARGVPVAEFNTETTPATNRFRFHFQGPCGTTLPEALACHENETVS
# E-selectin induc = E-selectin induction on HUVECs | P16581 | HUVEC E-selectin immunofluorescence imaging; normalized: neutral wells 0, TNF-alpha wells 100 | activation, % at 7.58 µM | 260,000 tested, 0.37% active;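 active means mean E-selectin-positive cell signal at least 10% of the positive control, reached in at least 60% of replicates, without over 20% cell loss; inconclusive means no rule given, readout overlaps actives, possibly toxicity-flagged; inactive means the rest, including those meeting only one limit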
#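 assay system = HUVEC, human umbilical vein endothelial cells | input = 3,000 HUVEC seeded per well | medium = EGM-2 growth medium on 0.1% gelatin-coated wells | dosing = one compound dose added by pin transfer | signal = immunofluorescence imaging | read-out basis = % PE-positive cells | control set = TNF-alpha, DMSO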
# Numbers stand for hits; n = inactive; u = inconclusive; x = no result shown. Compounds with a hit are over-represented: about 2.9% of the library has one in this group of screens.
SMILES,DENV2 CPE,SIRT5 inh,E-selectin induc
COc1ccc(CN(C)C[C@H]2OCCCC[C@@H](C)Oc3ccc(NC(=O)Nc4ccc(C(F)(F)F)cc4)cc3C(=O)N([C@H](C)CO)C[C@H]2C)cc1,n,n,x
Cc1ccc(NC(=O)N2CCCN(C(=O)OC(C)(C)C)CC2)cc1Cl,n,n,n
CCOC(=O)C1CCN(S(=O)(=O)c2ccc(C)cc2)CC1,n,n,x
COc1ccc(CC(=O)Nc2ccc(F)c(S(=O)(=O)N3CCOCC3)c2)cc1,n,n,x
C[C@@H]1CCCCO[C@@H](CN(C)Cc2ccc(C(F)(F)F)cc2)[C@@H](C)CN([C@H](C)CO)C(=O)c2cc(NS(=O)(=O)c3ccccc3)ccc2O1,n,n,n
O=C(c1cccc(Oc2ccc([N+](=O)[O-])cc2)c1)N1CCOCC1,97,n,n
CCN(CC)C(=O)CC(c1cc(OC)c(OC)c(OC)c1)c1c(OC)cc(OC)c2c(-c3ccccc3)cc(=O)oc12 (configuration not stated),x,x,n
O=C(c1ccccc1F)N1CC[C@@H]2[C@H]1c1cc(C#Cc3ccccc3)ccc1N[C@@H]2CO,x,x,n
Cc1ccc(S(=O)(=O)NNC(=O)c2ccc(O)cc2)cc1,n,n,x
CC(C)N1CCC1(C)C(=O)Nc1ccc2scnc2c1 (configuration not stated),n,x,n
CN1/C(=C\C=C2/C(=O)Oc3ccccc3C2=O)C(C)(C)c2ccccc21,n,n,n
CCC(=O)NC(=S)Nc1ccc(NC(=O)c2cc3ccccc3o2)c(OC)c1,n,n,n
C[C@@H]1CN([C@H](C)CO)C(=O)c2cc(NS(=O)(=O)c3ccccc3)ccc2O[C@@H]1CN(C)Cc1ccc(-c2ccccc2)cc1,n,15.3,n
C[C@H](CO)N1C[C@H](C)[C@H](CN(C)C(=O)Nc2ccc(C(F)(F)F)cc2)Oc2c(NC(=O)CCCCCC(=O)Nc3ccccc3N)cccc2C1=O,35,n,x
NC(=O)CN(c1ccccc1)C1SC(=O)N(Cc2ccccc2)C1=O (configuration not stated),n,n,x
C[C@H](CO)N1C[C@H](C)[C@@H](CN(C)Cc2ccc(Cl)c(Cl)c2)Oc2ccc(NC(=O)c3ccncc3)cc2CC1=O,n,17,n
COc1ccc(CCCNC(=O)C2CCC(=O)N(Cc3ccc(Cl)cc3)C2)cc1 (configuration not stated),n,32,x
C[C@@H]1CN([C@@H](C)CO)C(=O)c2cccc(N(C)C)c2O[C@@H]1CN(C)Cc1ccccc1,n,22.5,n
COc1ccc(C#Cc2ccc3c(c2)[C@H]2[C@H](CCN2C(=O)CN2CCOCC2)[C@H](CO)N3C)cc1,n,n,n
C[C@@H]1CN([C@H](C)CO)C(=O)Cc2cc(NC(=O)Cc3cn(C)c4ccccc34)ccc2O[C@H]1CN(C)Cc1ccc2c(c1)OCO2,51,n,x
Cc1cc(C)n(C(=O)CN2C(=O)c3ccccc3C2=O)n1,n,n,x
COc1cccc(-c2cn(CC[C@@H]3CC[C@H](NC(=O)CC4CC4)[C@@H](CO)O3)nn2)c1,n,30,n
CCNC(=S)N/N=C(\C)c1ccc2ccccc2c1OC(F)F,x,n,x
C/C(=N/NS(=O)(=O)c1cccc([N+](=O)[O-])c1)c1ccncc1,n,n,28
Cc1c(C(=O)NCc2cccnc2)oc2ccc(S(=O)(=O)N3CC(C)CC(C)C3)cc12 (configuration not stated),21,x,x
SMILES,DENV2 CPE,SIRT5 inh,E-selectin induc
CSc1ccc(CNC(=O)c2c(C)noc2C)s1,n,n,n
COc1ccc(C(=O)OC(C)CN2CCN(C)CC2)cc1 (configuration not stated),n,n,x
COc1cccc(CNC(=O)CN2C(=O)COc3ccc(S(=O)(=O)N4CCCCCC4)cc32)c1,n,n,43
CC1(Oc2ccc(Cl)cc2)CCN(Cc2cccn2-c2nccs2)C1 (configuration not stated),n,n,n
Cc1cccc(NC(=O)Cn2nnc(-c3cccs3)n2)c1C,x,24.7,x
CO[C@@H]1CN(C)C(=O)c2ccc(NS(=O)(=O)c3cn(C)cn3)cc2OC[C@H](C)N(CC2CC2)C[C@H]1C,n,n,n
O=C(O)COc1ccccc1/C=N/NC(=O)CSc1nnc(SCc2cccc3ccccc23)s1,n,17,n
CN(C)c1ccc(C=C2C=C(c3ccccc3)OC2=O)cc1,n,x,n
Cc1cc(N2CCCC2)n2nc(C)nc2n1,n,x,n
N#Cc1ccccc1,30.2,x,x
CCCCNc1c([N+](=O)[O-])c(=O)n(C)c2ccccc12,n,n,48
CCN(CC)C(=O)CSc1nnc(NC(=O)CCc2ccccc2)s1,n,n,n
Cc1ccc([C@@H]2CC=C(C(=O)O)[C@H](c3ccccc3F)N2S(=O)(=O)c2ccc(C)cc2)cc1,n,x,n
C=CCOc1ccc(CNn2cn[nH]c2=S)cc1OC,n,n,x
O=C(C[C@H]1CC[C@H]2[C@@H](COC[C@@H](O)CN2S(=O)(=O)c2ccccc2Cl)O1)NCc1ccccc1Cl,73,n,n
C[C@@H]1CN([C@@H](C)CO)S(=O)(=O)c2ccc(-c3cccc(F)c3)cc2O[C@H]1CN(C)S(=O)(=O)c1ccccc1,n,n,n
O=c1c2ccccc2nc2n1C(CSc1ccccc1)CS2 (configuration not stated),n,n,n
O=C(NCCc1ccc(Cl)cc1)C1CCC(=O)N(C2CCCCCC2)C1 (configuration not stated),n,25,n
Cc1ccc(NC(=S)N/N=C2\CCCCC2C)cc1 (configuration not stated),x,n,n
COc1cccc(NC(=O)c2ccccc2)c1,n,32.3,n
Cc1ccc(C(=O)Nc2ccccn2)cc1S(=O)(=O)N1CCOCC1,n,n,n
C[C@H](CO)N1C[C@H](C)[C@@H](CN(C)S(=O)(=O)c2ccccc2)Oc2cc(-c3cccc(F)c3)ccc2S1(=O)=O,u,n,n
COc1cccc(S(=O)(=O)N(C)C[C@@H]2Oc3ncc(-c4cccc(C(F)(F)F)c4)cc3C(=O)N([C@H](C)CO)C[C@@H]2C)c1,n,20,n
C[C@@H]1CN([C@H](C)CO)C(=O)Cc2cc(NS(=O)(=O)c3ccc(Cl)cc3)ccc2O[C@H]1CN(C)Cc1ccc(Oc2ccccc2)cc1,n,20.0,n
Cc1ccccc1-c1cnc2c(c1)C(=O)N([C@@H](C)CO)C[C@H](C)[C@@H](CN(C)CC1CCOCC1)O2,u,n,x
SMILES,DENV2 CPE,SIRT5 inh,E-selectin induc
COc1ccccc1C(=O)C1CCCN(C(=O)c2cccc(-n3cccn3)c2)C1 (configuration not stated),x,n,n
O=[N+]([O-])c1cc([N+](=O)[O-])c(Oc2ccc(F)cc2F)cc1NN1CCCCC1,n,17,n
COc1cc(NC(=S)NCc2cccnc2)cc(OC)c1,x,n,x
COc1ccc(C(=O)c2[nH]c(N)c(C(=O)NCCc3c[nH]c4ccccc34)c2-c2ccc(Cl)cc2)cc1,n,n,n
Cc1csc(N2CCCC2=O)n1,n,21,x
C/C=C/c1ccc2c(c1)O[C@H](CN(C)C(=O)c1ccc3c(c1)OCO3)[C@H](C)CN([C@H](C)CO)S2(=O)=O,n,n,n
Fc1ccc(CO/N=C2\CCCc3nonc32)cc1,u,n,n
